The target of one series is TEL-JAK2 (Homo sapiens, UniProt O60674+P41212). As to the kind of experiment: AlphaScreen SureFire pSTAT5 assay, Ba/F3 TEL-JAK2. The format is cell-based. On the technique in general: Alpha assays give light when donor and acceptor beads are brought close together.
Another series concerns the target TEL-JAK3 (Homo sapiens, UniProt P41212+P52333). As to the kind of experiment: AlphaScreen SureFire pSTAT5 assay, Ba/F3 TEL-JAK3. It counts as cell-based.
Series [1] deals with T1, JAK2V617F (Homo sapiens, UniProt O60674, V617F). Kind of series: AlphaScreen SureFire pSTAT5 assay, Ba/F3-JAK2V617F. The format is cell-based.
T1 sequence (O60674 whole entry V617F): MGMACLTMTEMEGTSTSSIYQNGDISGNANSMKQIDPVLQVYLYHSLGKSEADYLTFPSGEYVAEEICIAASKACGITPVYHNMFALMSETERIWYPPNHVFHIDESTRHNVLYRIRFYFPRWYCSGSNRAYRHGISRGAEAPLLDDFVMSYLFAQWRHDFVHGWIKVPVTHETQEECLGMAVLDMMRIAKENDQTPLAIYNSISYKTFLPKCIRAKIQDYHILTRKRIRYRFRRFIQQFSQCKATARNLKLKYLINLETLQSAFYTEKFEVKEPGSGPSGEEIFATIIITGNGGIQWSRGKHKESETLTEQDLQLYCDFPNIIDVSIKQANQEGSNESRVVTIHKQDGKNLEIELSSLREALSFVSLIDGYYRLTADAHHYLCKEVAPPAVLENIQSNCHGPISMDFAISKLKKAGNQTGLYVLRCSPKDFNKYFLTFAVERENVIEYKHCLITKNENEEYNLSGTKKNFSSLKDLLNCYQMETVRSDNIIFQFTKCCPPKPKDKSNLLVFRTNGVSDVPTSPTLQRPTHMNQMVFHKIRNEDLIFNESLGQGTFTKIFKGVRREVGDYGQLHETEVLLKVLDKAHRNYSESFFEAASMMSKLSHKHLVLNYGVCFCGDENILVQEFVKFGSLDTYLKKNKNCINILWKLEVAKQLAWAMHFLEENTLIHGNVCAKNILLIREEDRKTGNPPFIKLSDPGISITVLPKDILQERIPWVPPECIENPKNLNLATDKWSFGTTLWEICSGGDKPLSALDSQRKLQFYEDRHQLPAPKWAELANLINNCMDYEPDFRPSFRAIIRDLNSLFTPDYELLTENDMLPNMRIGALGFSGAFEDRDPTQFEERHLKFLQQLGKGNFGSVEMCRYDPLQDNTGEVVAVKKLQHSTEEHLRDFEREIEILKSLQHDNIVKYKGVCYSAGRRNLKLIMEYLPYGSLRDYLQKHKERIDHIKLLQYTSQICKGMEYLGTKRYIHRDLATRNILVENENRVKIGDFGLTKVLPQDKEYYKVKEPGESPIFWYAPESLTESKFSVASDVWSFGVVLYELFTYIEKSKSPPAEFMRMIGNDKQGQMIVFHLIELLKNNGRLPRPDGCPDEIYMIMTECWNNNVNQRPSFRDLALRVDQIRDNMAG
In the next series the target is TEL-JAK1 (Homo sapiens, UniProt P23458+P41212). Kind of series: AlphaScreen SureFire pSTAT5 assay, Ba/F3 TEL-JAK1. It counts as cell-based.
TEL-JAK1, sequence (P23458 875-1154 limits assumed, one chain of several): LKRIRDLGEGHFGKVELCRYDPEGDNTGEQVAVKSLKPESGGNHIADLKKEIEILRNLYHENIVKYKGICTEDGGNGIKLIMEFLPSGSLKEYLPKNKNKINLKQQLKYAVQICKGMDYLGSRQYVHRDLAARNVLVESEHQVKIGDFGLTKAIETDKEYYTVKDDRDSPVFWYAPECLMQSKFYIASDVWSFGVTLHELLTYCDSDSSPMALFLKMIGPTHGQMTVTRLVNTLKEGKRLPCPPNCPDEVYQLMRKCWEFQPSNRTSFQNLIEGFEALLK
Series [2] concerns Ba/F3 cells expressing JAK2V617F. Kind of series: MTS cell proliferation assay, Ba/F3 JAK2V617F. The note with it: Mus musculus, BaF3, 72 h, read-out: Cell proliferation assay V617F IC50±s.d. It counts as cell-based, murine. A general note: Tetrazolium dyes change colour on reduction, which living cells bring about.
Series [3] has as its target IL-3-activated wild-type JAK2 (Homo sapiens, UniProt O60674). Kind of series: AlphaScreen SureFire pSTAT5 assay, IL-3-stimulated Ba/F3 wild-type JAK2. The format is cell-based.
Another series has as its target T2, JAK3 (Homo sapiens, UniProt P52333).
T2 sequence (P52333 1-1124): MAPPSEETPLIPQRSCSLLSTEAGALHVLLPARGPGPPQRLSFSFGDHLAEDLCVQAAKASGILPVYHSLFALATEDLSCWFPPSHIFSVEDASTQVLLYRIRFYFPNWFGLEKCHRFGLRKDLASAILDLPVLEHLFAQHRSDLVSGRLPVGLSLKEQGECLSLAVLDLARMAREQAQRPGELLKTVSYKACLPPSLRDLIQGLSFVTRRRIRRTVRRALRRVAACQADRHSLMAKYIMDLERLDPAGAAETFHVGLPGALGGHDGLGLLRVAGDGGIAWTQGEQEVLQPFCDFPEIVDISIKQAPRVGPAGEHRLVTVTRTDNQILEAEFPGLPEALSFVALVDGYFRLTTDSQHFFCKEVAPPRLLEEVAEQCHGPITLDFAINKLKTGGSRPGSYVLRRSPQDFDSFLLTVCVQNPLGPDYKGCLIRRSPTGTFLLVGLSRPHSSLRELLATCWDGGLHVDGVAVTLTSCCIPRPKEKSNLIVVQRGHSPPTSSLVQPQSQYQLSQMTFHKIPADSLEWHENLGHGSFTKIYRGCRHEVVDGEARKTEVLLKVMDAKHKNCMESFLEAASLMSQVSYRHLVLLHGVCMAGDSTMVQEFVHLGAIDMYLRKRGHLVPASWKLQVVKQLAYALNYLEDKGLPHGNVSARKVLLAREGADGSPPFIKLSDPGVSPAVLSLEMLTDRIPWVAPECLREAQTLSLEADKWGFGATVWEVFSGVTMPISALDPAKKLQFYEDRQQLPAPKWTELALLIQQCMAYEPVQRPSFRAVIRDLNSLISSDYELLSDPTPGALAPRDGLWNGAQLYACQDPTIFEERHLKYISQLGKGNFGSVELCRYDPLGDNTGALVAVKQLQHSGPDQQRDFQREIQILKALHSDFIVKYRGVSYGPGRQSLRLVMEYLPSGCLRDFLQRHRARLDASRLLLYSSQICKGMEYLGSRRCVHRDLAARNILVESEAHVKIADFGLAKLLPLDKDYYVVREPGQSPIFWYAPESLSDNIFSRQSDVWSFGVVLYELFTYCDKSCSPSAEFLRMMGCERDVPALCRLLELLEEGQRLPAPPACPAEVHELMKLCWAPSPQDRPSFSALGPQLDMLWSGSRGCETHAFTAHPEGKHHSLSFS
As to the kind of experiment: JAK LanthaScreen Kinase Assay. Particulars: second-tier biochemical / LanthaScreen assay. On the technique in general: TR-FRET usually uses a lanthanide donor and a delayed reading to cut background.

Another series has as its target JAK3/JAK1 heterodimer (Homo sapiens, UniProt P23458+P52333). Kind of series: Cellomics pSTAT5 assay, IL-2-stimulated NK-92 cells. It counts as cell-based. Summed up:
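NK-92 cells were kept overnight in MEM Alpha with 0.3% FBS and 0.3% horse serum, then plated with DMSO or a 10-point 1:3 dilution series (20 to 0.001 μM) for 10 min. IL-2 (0.5 μg/ml) was then added for 20 min. Cells were fixed, stained for pSTAT5 (pY694) with Alexa Fluor 647 and Hoechst, and imaged. IC50 came from a four-parameter logistic fit.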

Series [4] relates to cytotoxic T-cells, CD3+CD8a+. Kind of series: 14-day rat immunotoxicology, flow cytometry. The format is in vivo, Sprague-Dawley rats. Particulars: for Change in cytotoxic T-cells, CD3+CD8a+, peripheral blood / Change in cytotoxic T-cells, CD3+CD8a+, spleen: gavage, Compound 1 15 mg/kg, Compound 2 (LY2784544) 30 mg/kg; for Percentage of T-cytotoxic cells (peripheral blood and splenic): pharmacologically active exposures, result in words.

Series [5] concerns the target T3, JAK2 (Homo sapiens, UniProt O60674). Kind of series: JAK LanthaScreen Kinase Assay. The note with it: Biochemical measurement of JAK inhibition, JAK2 IC50±s.d., Table 1.
In series [6] the test system is Ba/F3-JAK2V617F-GFP tumor cells, erythroid progenitors, peripheral blood counts. Kind of series: 8-day mouse hematologic disease model, hematopoiesis. The format is in vivo, SCID mice. Particulars: result in words. Summed up:
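This was an 8-day version of the intravenous Ba/F3-JAK2V617F-GFP SCID mouse model. Dosing at 5, 20, 40 or 80 mg/kg began one day before tumor cell infusion and continued twice daily for 8 days. Splenocytes were analysed by FACS for GFP-positive tumor cells and for erythroid progenitors stained with Ter119-APC and CD71-PE, with 7-AAD excluding nonviable cells. Peripheral blood counts were also taken.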

For series [7], the target named is T3, JAK2. Kind of series: Cellomics pSTAT5 assay, EPO-stimulated TF-1 cells. The format is cell-based. Summed up: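 TF-1 cells were starved overnight in RPMI with 0.6% FBS, then plated at 2 × 10^5 cells/well with DMSO or a 10-point 1:3 dilution series (20 to 0.001 μM). After 10 min, erythropoietin (1.6 units/ml) was added for 20 min. Cells were fixed, stained with anti-pSTAT5 (pY694) Alexa Fluor 647 and Hoechst, and imaged. IC50 came from a four-parameter logistic fit.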

Series [8] deals with Ba/F3-JAK2V617F-GFP tumor burden. Kind of series: 14-day in vivo efficacy, JAK2V617F-induced mouse MPN model. More on the design: species or system SCID mice. Summed up: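 SCID mice received 1 × 10^7 Ba/F3-JAK2V617F-GFP cells intravenously (six mice/group). Twice-daily oral gavage at 2.5–80.0 mg/kg started 7 days after infusion and ran 14 days. Endpoints were complete blood counts from cardiac puncture, spleen weight, and FACS of splenocytes for total number and percentage of GFP-positive cells. Dunnett's test at α=0.05.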

The target of series [9] is T1, JAK2V617F. As to the kind of experiment: Western blot pSTAT5, HEK293T JAK2V617F. It counts as cell-based. The note with it: HEK293 cells expressing JAK2V617F, 1 h.
The target in a further series is wild-type JAK2 (Homo sapiens, UniProt O60674). Kind of series: Western blot pSTAT5, IL-3-stimulated Ba/F3 wild-type JAK2. The format is cell-based. Particulars: Ba/F3 wild-type JAK2, 50 and 200 nM.
wild-type JAK2, sequence (O60674 whole entry): as the sequence (O60674 whole entry V617F) above, with F617V counted along it
Series [10] is described as follows: 14-day rat pilot toxicology study. Particulars: 30, 60, or 100 mg/kg. The format is in vivo.
The subject of series [11] is Ba/F3 cells expressing JAK2V617F. As to the kind of experiment: Caspase-Glo 3/7 apoptosis assay. The format is cell-based, murine. The note with it: Mus musculus, BaF3, 18 h, read-out: Induction of apoptosis EC50 (Caspase3/7-glo).
The next series deals with JAK2Y931C (Homo sapiens, UniProt O60674, Y931C). As to the kind of experiment: Western blot pSTAT5, HEK293T JAK2Y931C. It counts as cell-based. The note with it: HEK293 cells expressing JAK2Y931C, 1 h.
JAK2Y931C, sequence (O60674 whole entry Y931C): as the sequence (O60674 whole entry V617F) above, with F617V, Y931C counted along it
A further series has as its target JAK2 R564Q (Homo sapiens, UniProt O60674, R564Q). Kind of series: Western blot pSTAT5, HEK293T JAK2 R564Q. The format is cell-based. Particulars: HEK293 cells expressing JAK2 R564Q, 1 h.
The subject of series [12] is JAK2V617F signaling in Ba/F3-JAK2V617F-GFP ascitic tumor cells. As to the kind of experiment: In vivo target inhibition, pSTAT5 in mouse ascitic tumor model. More on the design: species or system SCID mice. Summed up:
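Ascitic tumors were grown in CB17 SCID mice for 7 days after intraperitoneal implantation of 1 × 10^7 Ba/F3-JAK2V617F-GFP cells. A single oral gavage dose (2.5–80.0 mg/kg, six animals/group) was given and tumor cells were collected 30 min later. For time courses, 20, 40 or 80 mg/kg was given with collection at 0.25–6.0 h. Cells were fixed, stained 2 h for pSTAT5 (pY694), and analysed by flow cytometry. Statistics used ANOVA with Dunnett's test and a four-parameter logistic fit.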

Series [13] concerns the target T1, JAK2V617F. As to the kind of experiment: Western blot pSTAT5, Ba/F3 JAK2V617F. The format is cell-based. The note with it: 50 nM–20 μM, 2 h.
The target of the next series is JAK2 H538Q (Homo sapiens, UniProt O60674, H538Q). As to the kind of experiment: Western blot pSTAT5, HEK293T JAK2 H538Q. It counts as cell-based. The note with it: HEK293 cells expressing JAK2 H538Q, 1 h.
JAK2 H538Q, sequence (O60674 whole entry H538Q): as the sequence (O60674 whole entry V617F) above, with H538Q, F617V counted along it

Each structure is given as a SMILES string. Where “and” joins values, the source holds several entries; their conditions need not be identical. Identical values can stand only once. Entries after “also recorded” stand apart in the source; their conditions may differ. Marks after values point to notes of the source that are not given here.

JAK3/JAK1 heterodimer, sequence (P23458 whole entry, one chain of several): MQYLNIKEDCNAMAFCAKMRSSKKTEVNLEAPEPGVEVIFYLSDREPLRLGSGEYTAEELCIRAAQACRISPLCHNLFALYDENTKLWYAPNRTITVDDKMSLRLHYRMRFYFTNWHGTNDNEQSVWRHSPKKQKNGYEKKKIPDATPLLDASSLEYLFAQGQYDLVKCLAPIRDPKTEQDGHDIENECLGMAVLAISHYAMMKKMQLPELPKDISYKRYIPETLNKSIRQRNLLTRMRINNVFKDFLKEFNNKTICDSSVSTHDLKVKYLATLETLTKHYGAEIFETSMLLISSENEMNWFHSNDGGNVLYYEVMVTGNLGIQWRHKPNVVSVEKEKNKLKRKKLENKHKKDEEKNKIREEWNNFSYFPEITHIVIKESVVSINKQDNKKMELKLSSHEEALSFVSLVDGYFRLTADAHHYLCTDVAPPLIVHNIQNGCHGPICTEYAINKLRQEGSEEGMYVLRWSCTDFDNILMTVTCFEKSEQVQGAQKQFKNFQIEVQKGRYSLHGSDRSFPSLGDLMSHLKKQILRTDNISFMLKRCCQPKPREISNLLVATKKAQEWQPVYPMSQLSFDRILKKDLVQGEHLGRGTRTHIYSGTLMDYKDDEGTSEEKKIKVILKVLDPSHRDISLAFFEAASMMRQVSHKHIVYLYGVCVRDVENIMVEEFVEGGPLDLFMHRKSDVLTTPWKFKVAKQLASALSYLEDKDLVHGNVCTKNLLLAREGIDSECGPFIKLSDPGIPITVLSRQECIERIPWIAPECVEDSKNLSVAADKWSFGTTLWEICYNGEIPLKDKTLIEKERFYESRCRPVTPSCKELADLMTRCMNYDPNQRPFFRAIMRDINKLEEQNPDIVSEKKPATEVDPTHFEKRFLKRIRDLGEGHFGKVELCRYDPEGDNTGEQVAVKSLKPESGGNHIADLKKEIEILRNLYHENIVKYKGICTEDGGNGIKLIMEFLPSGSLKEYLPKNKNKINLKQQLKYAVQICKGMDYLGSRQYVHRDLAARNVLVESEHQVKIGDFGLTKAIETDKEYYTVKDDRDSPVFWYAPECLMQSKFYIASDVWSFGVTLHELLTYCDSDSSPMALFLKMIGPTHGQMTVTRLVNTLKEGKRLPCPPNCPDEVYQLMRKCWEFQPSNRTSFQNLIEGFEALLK
JAK3/JAK1 heterodimer, sequence (P14784 27-551 partner, one chain of several): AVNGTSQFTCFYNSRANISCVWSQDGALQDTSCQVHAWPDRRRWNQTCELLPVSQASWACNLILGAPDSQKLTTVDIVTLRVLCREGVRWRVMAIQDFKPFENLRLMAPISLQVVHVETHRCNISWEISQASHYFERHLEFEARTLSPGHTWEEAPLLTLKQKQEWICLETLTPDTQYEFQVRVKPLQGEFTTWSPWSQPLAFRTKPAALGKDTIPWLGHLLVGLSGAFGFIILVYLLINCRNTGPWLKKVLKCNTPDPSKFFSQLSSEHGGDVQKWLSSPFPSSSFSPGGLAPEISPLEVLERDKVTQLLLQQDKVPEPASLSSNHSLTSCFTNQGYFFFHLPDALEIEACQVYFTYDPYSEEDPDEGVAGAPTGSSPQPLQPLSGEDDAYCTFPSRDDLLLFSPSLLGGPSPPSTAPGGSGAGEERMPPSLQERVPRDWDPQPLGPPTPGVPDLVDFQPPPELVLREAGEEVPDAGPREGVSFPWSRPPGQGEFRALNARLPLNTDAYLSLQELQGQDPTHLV
JAK3/JAK1 heterodimer, sequence (P31785 23-369 partner, one chain of several): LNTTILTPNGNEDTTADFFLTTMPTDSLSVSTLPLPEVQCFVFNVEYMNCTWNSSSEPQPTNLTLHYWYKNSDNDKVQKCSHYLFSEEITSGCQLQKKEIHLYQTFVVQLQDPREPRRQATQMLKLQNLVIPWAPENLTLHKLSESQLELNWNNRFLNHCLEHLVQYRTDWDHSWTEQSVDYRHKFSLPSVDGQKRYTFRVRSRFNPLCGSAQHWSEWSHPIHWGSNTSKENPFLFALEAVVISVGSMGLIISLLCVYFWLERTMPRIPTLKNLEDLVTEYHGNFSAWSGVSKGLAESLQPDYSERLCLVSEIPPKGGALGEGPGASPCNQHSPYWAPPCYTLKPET
T3 sequence (O60674 whole entry): as the sequence (O60674 whole entry V617F) above, with F617V counted along it
TEL-JAK2, sequence (O60674 840-1132 limits assumed, one chain of several): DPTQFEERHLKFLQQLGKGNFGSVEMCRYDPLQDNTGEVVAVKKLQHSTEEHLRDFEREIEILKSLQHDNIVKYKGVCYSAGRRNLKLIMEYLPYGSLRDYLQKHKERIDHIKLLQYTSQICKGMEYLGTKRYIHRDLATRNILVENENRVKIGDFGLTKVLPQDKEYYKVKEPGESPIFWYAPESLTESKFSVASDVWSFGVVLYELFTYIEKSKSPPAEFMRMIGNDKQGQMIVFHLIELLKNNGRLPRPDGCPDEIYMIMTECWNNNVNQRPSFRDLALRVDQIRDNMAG
JAK2 R564Q, sequence (O60674 whole entry R564Q): as the sequence (O60674 whole entry V617F) above, with R564Q, F617V counted along it
IL-3-activated wild-type JAK2, sequence (O60674 whole entry): as the sequence (O60674 whole entry V617F) above, with F617V counted along it

As for `Cc1cc(Nc2nc(N[C@@H](C)c3ncc(F)cn3)ncc2Cl)n[nH]1` [AZD1480, reference compound], the IC50 came out at 139 ± 47 nM at TEL-JAK2; 2550 ± 345 nM against TEL-JAK3; 19 ± 13 nM on JAK2V617F [1]; 663 ± 74 nM against TEL-JAK1; 43 ± 1 nM in series [2]; 181 ± 132 nM in series [3].
`Cc1cc(Nc2ccc3ncn([C@@H]4CCc5ccc(F)cc54)c3n2)[nH]n1.Cl.Cl` [Compound 1, 3-[(1R)-6-fluoro-2,3-dihydro-1H-inden-1-yl]-N-(3-methyl-1H-pyrazol-5-yl)-3H-imidazo[4,5-b]pyridin-5-amine dihydrochloride]: the “Selectivity for JAK2 over JAK3, biochemical” value on JAK3 is reported as “fourfold”. On JAK3/JAK1 heterodimer, the IC50 worked out at 228 ± 76 nM. In addition, in [4], the “Change in cytotoxic T-cells, CD3+CD8a+, peripheral blood” value is −39 (P<0.05) %; the “Change in cytotoxic T-cells, CD3+CD8a+, spleen” value is −42 (P<0.05) ^d %; the “Percentage of T-cytotoxic cells (peripheral blood and splenic)” value is reported as “statistically significant decrease”. Also, at JAK2 [5], the IC50 was found to be 2 nM.
Turning to `Cc1cc(Nc2cc(CN3CCOCC3)c3nc(C)c(Cc4ccc(Cl)cc4F)n3n2)n[nH]1` [LY2784544, 3-(4-chloro-2-fluorobenzyl)-2-methyl-N-(5-methyl-1H-pyrazol-3-yl)-8-(morpholinomethyl)imidazo[1,2-b]pyridazin-6-amine], the IC50 on TEL-JAK2 worked out at 191 ± 36 nM; at TEL-JAK3 it was 4740 ± 738 nM; at JAK2 [7], 45 ± 19 nM; at JAK3/JAK1 heterodimer, 942 ± 255 nM; at TEL-JAK1, 2900 ± 486 nM; in series [2], 55 ± 4 nM. In addition, the “Percentage of Ba/F3-JAK2V617F-GFP-positive cells in spleen” value in [6] (40 mg/kg (P=8 × 10^−4) and 80 mg/kg (P=8 × 10^−7) BID, 8 days) is listed as “significantly reduced”. Besides, the “Effect on erythroid progenitor (CD71+/Ter119+) cells” value in series [6] (5–80 mg/kg BID, 8 days) is listed as “no effect; also recorded: did not affect”. Also, in [6] (5–80 mg/kg BID, 8 days), the “Effect on peripheral blood reticulocytes” value was “no effect; also recorded: did not reduce”. Moreover, the Effect on platelets entry in series [6] is recorded as “no effect”. The Spleen mass reduction result in series [8] (20 mg/kg BID, 14 days) is “about 20%”. The “Decrease in GFP-positive Ba/F3-JAK2V617F cells” value in series [8] (20 mg/kg BID, 14 days, spleen) is around 50%. Besides, the “Reduction of the number of Ba/F3 cells expressing JAK2V617F” value in series [8] (20, 40 or 80 mg/kg, BID) is on record as at least 50%. For the same compound, the “TED50 for tumor burden reduction” value in series [8] (oral, twice daily, 14 days, Ba/F3-JAK2V617F-GFP cells in spleen) worked out at 13.7 mg/kg. The “Inhibition of STAT5 phosphorylation, western blot” value on JAK2V617F [9] is listed as “effectively inhibited”; at JAK2Y931C, “much less potency”; at JAK2 R564Q it was “effectively inhibited”; at JAK2V617F [13], “potently inhibited”; on JAK2 H538Q it was “effectively inhibited”. In addition, on wild-type JAK2, the “Inhibition of IL-3-stimulated STAT5 phosphorylation, western blot” value is given as “marginal inhibition”. Also, the “Change in cytotoxic T-cells, CD3+CD8a+, peripheral blood” value in series [4] is recorded as “No change”. In series [4], the “Change in cytotoxic T-cells, CD3+CD8a+, spleen” value is “No change”. In addition, in series [4], the “Percentage of T-cytotoxic cells (peripheral blood and splenic)” value is given as “did not decrease”. In series [10], the “Gastric- and intestine-related toxicity” value was “No gastric- and intestine-related toxicity was observed”. Besides, the EC50 in series [11] came out at 113 ± 0.023 nM. In addition, the “TEC50, plasma concentration to inhibit 50% of STAT5 phosphorylation” value in series [12] (30 min after oral dosing) is 699.0 ng/ml and 1.49 μM. Moreover, the “Duration of statistically significant inhibition of STAT5 phosphorylation” value in series [12] (single 40 mg/kg oral dose) was “at least 2 h”; in [12] (single 80 mg/kg oral dose) it was “at least 6 h”. Further, in series [12] (single oral dose, 30 min after dosing, ascitic tumor cells), the “TED50, dose to inhibit 50% of STAT5 phosphorylation” value worked out at 12.7 mg/kg.

(Values after publication PMC3641321 (Blood Cancer Journal, 2013).)
